The values below come from ChEMBL document CHEMBL1134623, “Design and synthesis of a series of (2R)-N(4)-hydroxy-2-(3-hydroxybenzyl)-N(1)- [(1S,2R)-2-hydroxy-2,3-dihydro-1H-inden-1-yl]butanediamide derivatives as potent, selective, and orally bioavailable aggrecanase inhibitors” (J Med Chem, 2001).

The IC50 is the concentration needed to halve the response being measured. The low end stands for greater potency, the high end for weaker potency. What is called Ki is a measure of affinity in units of concentration, obtained from inhibition or displacement.

Experiment [1] in a line: Inhibition of aggrecanase. Further details: species or system Homo sapiens. An outline of the steps: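 Enzyme was a partially purified preparation from IL-1-stimulated bovine nasal cartilage. No amino acid sequence was available for it when screening began.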
For another experiment, the target named is T1, Interstitial collagenase (Homo sapiens, UniProt P03956).
T1 sequence (P03956 whole entry): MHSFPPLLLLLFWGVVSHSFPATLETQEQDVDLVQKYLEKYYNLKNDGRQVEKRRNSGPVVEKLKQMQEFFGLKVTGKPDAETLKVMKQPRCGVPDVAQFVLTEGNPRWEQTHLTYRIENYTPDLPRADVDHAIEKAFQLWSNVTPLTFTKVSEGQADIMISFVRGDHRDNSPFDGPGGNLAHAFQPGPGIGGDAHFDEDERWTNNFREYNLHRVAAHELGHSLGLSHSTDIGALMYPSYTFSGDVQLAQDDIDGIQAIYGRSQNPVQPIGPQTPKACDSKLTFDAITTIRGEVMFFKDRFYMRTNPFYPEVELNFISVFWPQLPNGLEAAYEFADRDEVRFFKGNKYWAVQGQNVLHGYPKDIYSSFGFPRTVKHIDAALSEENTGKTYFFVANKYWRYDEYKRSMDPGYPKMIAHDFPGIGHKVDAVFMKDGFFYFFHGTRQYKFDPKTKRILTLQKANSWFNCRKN
Briefly: Inhibition of matrix metalloprotease-1.

The target in a further experiment is Neutrophil collagenase (Homo sapiens, UniProt P22894). As to the kind of experiment: Inhibition of matrix metalloprotease-8.
Experiment [2] addresses 72 kDa type IV collagenase (Homo sapiens, UniProt P08253). As to the kind of experiment: Inhibition of matrix metalloprotease-2.
Experiment [3] deals with Matrix metalloproteinase-9 (Homo sapiens, UniProt P14780). Briefly: Inhibition of human matrix metalloprotease-9.
Sequence of Matrix metalloproteinase-9 (P14780 whole entry): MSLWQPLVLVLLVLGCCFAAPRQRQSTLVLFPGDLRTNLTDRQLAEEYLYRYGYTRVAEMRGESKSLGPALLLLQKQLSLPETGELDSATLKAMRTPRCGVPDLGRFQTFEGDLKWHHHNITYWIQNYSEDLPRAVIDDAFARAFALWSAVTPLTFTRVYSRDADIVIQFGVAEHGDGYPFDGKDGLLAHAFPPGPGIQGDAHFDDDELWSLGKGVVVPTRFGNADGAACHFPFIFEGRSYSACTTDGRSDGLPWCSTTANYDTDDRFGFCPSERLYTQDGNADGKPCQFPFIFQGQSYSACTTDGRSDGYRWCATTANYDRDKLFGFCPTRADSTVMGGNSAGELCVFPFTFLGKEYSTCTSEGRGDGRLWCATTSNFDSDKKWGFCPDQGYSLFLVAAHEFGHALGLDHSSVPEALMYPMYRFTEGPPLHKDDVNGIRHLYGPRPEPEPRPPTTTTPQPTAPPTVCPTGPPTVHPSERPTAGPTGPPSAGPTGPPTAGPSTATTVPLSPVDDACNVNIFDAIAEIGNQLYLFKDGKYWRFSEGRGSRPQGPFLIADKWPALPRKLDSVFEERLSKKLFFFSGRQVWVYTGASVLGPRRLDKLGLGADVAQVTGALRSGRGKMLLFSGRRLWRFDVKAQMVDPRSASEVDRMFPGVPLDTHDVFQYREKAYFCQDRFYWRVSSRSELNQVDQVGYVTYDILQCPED

Sequence of 72 kDa type IV collagenase (P08253 whole entry): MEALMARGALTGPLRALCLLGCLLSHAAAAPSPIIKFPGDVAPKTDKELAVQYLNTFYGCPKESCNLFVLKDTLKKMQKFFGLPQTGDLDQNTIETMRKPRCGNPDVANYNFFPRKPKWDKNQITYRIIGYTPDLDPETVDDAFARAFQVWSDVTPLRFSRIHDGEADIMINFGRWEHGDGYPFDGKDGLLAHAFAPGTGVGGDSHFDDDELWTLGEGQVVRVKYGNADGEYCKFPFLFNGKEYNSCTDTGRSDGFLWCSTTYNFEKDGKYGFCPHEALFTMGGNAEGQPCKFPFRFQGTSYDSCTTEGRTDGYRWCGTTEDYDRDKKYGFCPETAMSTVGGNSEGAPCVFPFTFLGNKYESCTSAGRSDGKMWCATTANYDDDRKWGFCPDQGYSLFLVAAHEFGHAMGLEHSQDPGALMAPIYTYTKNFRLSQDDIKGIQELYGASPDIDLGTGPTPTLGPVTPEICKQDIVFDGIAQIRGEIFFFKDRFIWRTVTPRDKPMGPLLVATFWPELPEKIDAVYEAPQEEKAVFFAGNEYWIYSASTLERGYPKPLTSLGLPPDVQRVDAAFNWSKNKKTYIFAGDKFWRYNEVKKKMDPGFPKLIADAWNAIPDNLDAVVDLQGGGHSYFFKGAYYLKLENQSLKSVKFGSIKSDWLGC
Sequence of Neutrophil collagenase (P22894 whole entry): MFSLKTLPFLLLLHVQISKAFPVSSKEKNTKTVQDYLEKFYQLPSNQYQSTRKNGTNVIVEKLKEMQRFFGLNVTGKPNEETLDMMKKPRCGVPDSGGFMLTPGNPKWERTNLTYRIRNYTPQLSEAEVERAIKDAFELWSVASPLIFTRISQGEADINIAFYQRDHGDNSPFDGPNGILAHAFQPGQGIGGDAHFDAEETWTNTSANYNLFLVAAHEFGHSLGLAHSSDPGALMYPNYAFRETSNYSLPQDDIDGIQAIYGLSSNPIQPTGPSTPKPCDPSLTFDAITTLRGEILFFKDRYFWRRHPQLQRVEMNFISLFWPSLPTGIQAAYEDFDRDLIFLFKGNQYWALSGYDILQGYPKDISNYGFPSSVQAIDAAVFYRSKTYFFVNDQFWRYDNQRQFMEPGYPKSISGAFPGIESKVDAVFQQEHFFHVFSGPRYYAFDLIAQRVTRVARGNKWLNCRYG

As for `CNC(=O)[C@H](Cc1ccc(OC)cc1)NC(=O)[C@@H](CC(=O)NO)Cc1ccc(O)cc1`, in experiment [1], the midpoint of inhibition, the IC50, lay at 332 nM. For the same compound, the inhibition constant (Ki) at Interstitial collagenase amounted to 0.0107 µM; on Neutrophil collagenase, 0.45 nM; in experiment [2], 4.3 nM; in experiment [3], 0.0032 µM.
The like results for `O=C(C[C@@H](Cc1ccc(O)cc1)C(=O)N[C@@H]1CCc2ccccc21)NO` were, in that order, 1310 nM, 75 µM, 15300 nM, 31600 nM and 21.2 µM.
For `O=C(C[C@@H](Cc1ccc(O)cc1)C(=O)N[C@H]1c2ccccc2C[C@H]1O)NO` the same measures were 182 nM, 0.946 µM, 70 nM, 408 nM and 0.166 µM.
For `O=C(NO)[C@@H](NCC1CC1)[C@@H](Cc1cccc(O)c1)C(=O)N[C@H]1c2ccccc2C[C@H]1O` the same measures were 12 nM, 33.2 µM, 171 nM, 6300 nM and 4.47 µM.
Compound `CC(C)C[C@H](CC(=O)NO)C(=O)N[C@H]1c2ccccc2C[C@H]1O` showed an IC50 in experiment [1] of 1700 nM. The Ki at Interstitial collagenase stood at 0.082 µM; at Neutrophil collagenase it was 37 nM; in experiment [2] it was 73 nM; in experiment [3] it was 0.162 µM.
`O=C(C[C@@H](Cc1ccc2c(c1)OCO2)C(=O)N[C@H]1c2ccccc2C[C@H]1O)NO`: in experiment [1], the IC50 was 790 nM. In addition, the Ki came to 50 µM on Interstitial collagenase, 40000 nM at Neutrophil collagenase, 35000 nM in experiment [2] and 22 µM in experiment [3].
For `COc1cccc(C[C@H](CC(=O)NO)C(=O)N[C@H]2c3ccccc3C[C@H]2O)c1` the same measures were 3140 nM, 95.5 µM, 1190 nM, 6600 nM and 15.5 µM.
For `O=C(C[C@@H](Cc1cccc(O)c1)C(=O)N[C@H]1c2ccccc2C[C@H]1O)NO` the same measures were 64 nM, 31 µM, 8600 nM, 1510 nM and 3.32 µM.
`CNC(=O)[C@H](Cc1ccc(OC)cc1)NC(=O)[C@@H](CC(=O)NO)CC(C)C` displayed an IC50 in experiment [1] of 368 nM. Further, the inhibitory constant (Ki) was 0.7 nM at Neutrophil collagenase and < 0.001 µM in experiment [3].
In turn, `COc1ccc(C[C@H](CC(=O)NO)C(=O)N[C@H]2c3ccccc3C[C@H]2O)cc1` gave an IC50 in experiment [1] of 16.4 nM. The Ki is 1.16 µM on Interstitial collagenase, 9.2 nM on Neutrophil collagenase, 52 nM in experiment [2] and 0.203 µM in experiment [3].
The like results for `CC(C)C[C@H](CC(=O)NO)C(=O)N[C@@H]1c2ccccc2C[C@@H]1O` were, in that order, 13300 nM, 1.09 µM, 303 nM, 1530 nM and 4.2 µM.
